# An excerpt weighted towards active compounds, which were near 3.8% of everything screened.
# Kir21 block: inhibitors of mouse Kir2.1 inward-rectifier potassium channel; Inward rectifier potassium channel 2 (Mus musculus), P35561; HEK293-Kir2.1, FluxOR thallium flux fluorescence; stronger effect = lower value; B-score at 10 µM; 0.85% of 310,000 active;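 active = fluorescence ratio B-score at or below minus 3 SD of library scores, with starting-brightness B-score within 2 SD, cut at about -4.2 in these data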;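 also: channel flux triggered by added potassium and thallium sulfate stimulus; B-score of peak minus minimum fluorescence over baseline after thallium stimulus; more negative B-score means stronger Kir2.1 block with less thallium influx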
# hERG protect: hERG rescue from dofetilide block, primary screen, cell-based, CHO-hERG, FluxOR thallium flux, dofetilide IC70; Voltage-gated inwardly rectifying potassium channel KCNH2 (Homo sapiens), Q12809; dofetilide IC70 present; activation (rescue from dofetilide block), less the hit threshold, % at 10 µM; 0.51% of 310,000 active;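 active = activation above the mean of controls blocked by dofetilide plus 5 SD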;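 also: thallium influx through hERG after potassium depolarization seen as dye fluorescence rise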
# KCNQ1 pot: potentiators or activators of KCNQ1 channel, primary screen, cell-based, thallium flux, high-throughput; CHO-K1 KCNQ1, thallium flux FluxOR fluorescence; stronger effect = higher value; B-score at 10 µM; 0.35% of 310,000 active;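 active = fluorescence ratio B-score, a plate-corrected score, at least three library SD, with initial intensity B-score within 5 SD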
#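 Doses: Single concentration per compound, DMSO matched to controls | Test system: KCNQ1-transfected CHO-K1 cells | Timing: 90 min dye loading and 20 min compound exposure, both at room temperature | Measured by: Kinetic FluxOR thallium fluorescence, 10-s 1-Hz baseline, 110-s post-stimulus read | Medium: Assay buffer with matched DMSO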
# KCNQ1 inh: inhibitors of human KCNQ1 channel, primary screen, cell-based, thallium flux, high-throughput | CHO-K1 KCNQ1, FluxOR thallium flux fluorescence; stronger effect = higher value | B-score at 10 µM | 1.3% of 310,000 active;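 active = compounds whose thallium flux B-score, printed positive for inhibition, exceeds three library SD while starting fluorescence stays within three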;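 also: channel opened by potassium depolarization with thallium stimulus after 20 min compound exposure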
# KCNK9 inh: KCNK9 potassium channel inhibitors, primary screen, HEK293 cells, thallium flux; FluxOR thallium flux fluorescence; stronger effect = lower value; B-score at 10 µM; 1.2% of 310,000 active; AID 488922, 2010;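 active = ratio B-score over 3 SD below the library mean, with starting fluorescence within 5 SD of its mean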;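 also: negative B-score means less thallium flux so channel inhibition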
# KCNK3 inh: human KCNK3 channel inhibitors, primary screen, CHO cells, FluxOR thallium flux, B-score; B-score at 10 µM; 0.84% of 340,000 active; Potassium channel subfamily K member 3 (Homo sapiens), O14649; FluxOR fluorescence; stronger effect = lower value;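 active = B-score under library mean minus 4 SD, starting fluorescence ratio at most library mean plus 5 SD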;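 also: more negative B-score means stronger inhibition of thallium flux through KCNK3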
# KCNK9 block conf: KCNK9 potassium channel inhibitors, confirmation, HEK293 cells, thallium flux, duplicate. FluxOR thallium flux fluorescence. 43% of 4,900 active. AID 492992, 2010. inhibition, % at 10 µM. shares compounds with KCNK9 inh;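 active = thallium signal inhibited by more than 5 SD of the compound-free buffer control wells, on both duplicate plates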;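 also: 0% = assay buffer control wells without compound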
# Kir2-1 spec: mouse Kir2.1 channel inhibition, confirmation, selectivity assay for KCNK9 modulator project, cell-based, HEK293, thallium flux. shares compounds with KCNK9 inh. Kir2.1 cells, FluxOR thallium flux fluorescence. inhibition, % at 10 µM. 4% of 4,900 active. AID 492993, 2010;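 active = thallium signal drop more than 5 SD beyond the mean of the no-compound control wells, seen in both duplicate plates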;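 also: signal is fluorescence rise after thallium addition divided by baseline fluorescence; plate controls were assay buffer only for no effect and full block by chlorpromazine control for full effect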
# KCNK9 uninduced: thallium flux in non-induced HEK293 cells, confirmation, counter-screen for KCNK9 inhibitor project, cell-based, second counter screen, non-induced KCNK9-HEK293. shares compounds with KCNK9 inh. FluxOR thallium flux. inhibition, % at 10 µM. 40% of 4,900 active. AID 492997, 2010;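 active = thallium signal drop beyond 5 SD of the untreated control mean, on both duplicate plates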;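 also: plate controls were buffer only IC0 wells for no effect and SID17386958 at its maximal inhibitory level for full effect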
# Active calls of the source: *; i = inactive; / = no result given.
SMILES,Kir21 block,hERG protect,KCNQ1 pot,KCNQ1 inh,KCNK9 inh,KCNK3 inh,KCNK9 block conf,Kir2-1 spec,KCNK9 uninduced
CCOc1ccccc1NC(=O)c1cc(CC(C)C)oc1C,-0.33,-13,i,i,-18*,i,62%*,i,43%*
CN(C)c1nc(Cl)nc2c1nc(Cl)n2C1CCCCO1 (stereo not given),/,/,/,/,/,i,/,/,/
CCOc1cc(/C=N/NC(=O)c2ccccc2OCc2ccc(F)cc2)ccc1O,/,/,/,/,/,i,/,/,/
CCOc1cc(/C=N/NC(=O)C(=O)Nc2cc(Cl)ccc2C)ccc1O,0.63,-2,i,i,i,i,/,/,/
NC(=O)N/N=C/c1ccc(-c2cccc(C(F)(F)F)c2)o1,0.01,-18,i,i,i,i,/,/,/
O=S(=O)(c1ccc(Oc2ccc(Br)cc2)cc1)N1CCOCC1,0.43,-13,i,i,i,i,i,i,i
CCCCCCC(=O)N1CCCC(c2nc(-c3cccc(OC)c3)no2)C1 (stereo not given),-1.6,-15,i,i,i,i,i,i,i
O=C(CCSC1=NCCCN1)c1ccc(F)cc1,/,/,/,/,/,i,/,/,/
Cc1ccc(SC(CC(=O)c2ccc(F)cc2)C(=O)O)cc1 (stereo not given),0.05,-8,i,i,i,i,/,/,/
CCC/C(O)=C1\C(=O)CCCC1=NCCc1c(C)[nH]c2ccc(C)cc12,1.6,-2,i,i,i,i,/,/,/
CN(CC(=O)NC1CCCCCCC1)S(=O)(=O)c1cccc2cccnc12,0.03,-6,i,i,i,i,i,i,i
CCOC(=O)c1ccc(NC(=S)Nc2ccc(C)cc2)cc1,0.79,-16,i,i,i,i,/,/,/
COC1(OC)N=C(N)C2(C#N)C(c3ccc(F)cc3)C12C#N (stereo not given),1.2,-2,i,i,i,i,/,/,/
Cc1nn(C)cc1/C=N\NC(=O)c1ccc2c(c1)c(C)c(C)n2Cc1ccccc1,0.9,1,i,i,-19*,i,64%*,i,40%*
COc1ccccc1OCCOCCOc1c(C)cc(C)cc1Br,1.6,-6,i,i,i,i,i,i,i
Cc1cccc(N(CC(=O)NC2CCCCC2)C(=O)c2csnn2)c1,-1.1,-4,i,i,i,i,/,/,/
COC(=O)c1cc(=O)n(CCc2ccccc2)c(=Nc2ccc(F)cc2)s1,-1.1,-15,i,8*,-10*,i,35%*,i,34%*
Oc1ccc(-c2nc3c4c(ncn3n2)-c2ccccc2CC42CCCC2)cc1,-0.84,-7,i,i,-9*,i,36%*,i,35%*
O=C(NCc1ccccc1)c1ccc(C(=O)N(C2CCCCC2)C2CCCCC2)cc1,0.98,-3,i,i,-8.9*,i,i,i,32%*
COc1c(C)cc(Br)cc1C(=O)NC(=S)Nc1ccc(Cl)c(C(=O)O)c1,0.63,-5,i,i,i,i,i,i,i
Cc1nn(CC2CC2)c(=O)n1-c1ccc(Oc2ccccc2)cc1,-0.5,-3,i,i,i,i,i,i,i
CCN(CC)C(=O)CSc1nc(N)c(C#N)c(-c2cccs2)c1C#N,0.65,3,i,i,i,i,/,/,/
COc1ccc([C@H]2CC(=O)C=C(c3ccc(F)cc3OCc3ccccc3)C2)cc1OC,/,/,/,/,/,i,/,/,/
Cc1cc(NC(=O)CSc2nc3c([nH]c4ccccc43)c(=O)n2-c2ccccc2F)no1,-1.2,-18,i,i,i,i,/,/,/
COCCNC(=O)C1CCC(CNS(=O)(=O)c2ccccc2)CC1 (stereo not given),-0.31,-4,i,i,i,i,/,/,/
SMILES,Kir21 block,hERG protect,KCNQ1 pot,KCNQ1 inh,KCNK9 inh,KCNK3 inh,KCNK9 block conf,Kir2-1 spec,KCNK9 uninduced
Clc1cccc(Cl)c1CSc1nnc([C@@H]2CCCN2)o1,-0.24,-4,i,i,i,i,/,/,/
COc1cccc2c1cc1c(=O)n(CC(=O)NCCCN3CCCCC3)nc(C)n12,0.01,-4,i,i,i,i,/,/,/
CCC(=O)N(CCC(Cc1ccccc1)c1ccc2c(c1)OCO2)Cc1ccccc1F (stereo not given),2.5,-11,i,9*,-13*,i,65%*,i,32%*
C=CCNc1nc(-c2cc3ccccc3o2)cs1,-0.28,-4,i,i,i,i,/,/,/
COc1cc(C(=O)OC(C)CN2CCCCC2)cc(OC)c1OC (stereo not given),-0.67,-16,i,i,i,i,/,/,/
O=C(COC(=O)c1c(Cl)ccc(Cl)c1Cl)NC(=O)NCc1ccccc1,-1.5,-6,i,i,i,i,/,/,/
CSc1nc(N)c(C(=O)NC2CCCCC2)s1,0.64,-5,i,i,i,i,/,/,/
Cc1ccc(OCCOC(=O)C2CCN(S(=O)(=O)c3ccc(C)c(C)c3)CC2)cc1,-1.4,-7,i,i,i,i,i,i,i
COCCC(=O)N1CCCC(C(=O)c2ccccc2SC)C1 (stereo not given),1.8,4,i,i,i,i,/,/,/
C=CCN1CN=C(NS(=O)(=O)c2ccc(NC(C)=O)cc2)NC1,-0.05,-7,i,i,-10*,i,i,i,i
Cc1cc2c(cc1C)N(C(=O)CSC1=NCCS1)C(C)(C)c1ssc(=S)c1-2,1.6,-10,i,i,-8.6*,i,50%*,i,31%*
CCc1ccc(CN(C)C(=O)CCc2nc3ccccc3n(-c3ccc(OC)cc3)c2=O)cc1,0.1,-15,i,i,i,i,i,i,25%*
O=C1CC(=C(c2ccccc2)c2ccccc2)C(=O)N1CCN1CCN(c2cccc(Cl)c2)CC1,-0.87,-5,i,i,i,i,i,i,i
